From ChEMBL document CHEMBL1145456, “Antitumor agents 253. Design, synthesis, and antitumor evaluation of novel 9-substituted phenanthrene-based tylophorine derivatives as potential anticancer agents” (J Med Chem, 2007)
Calls of active or inactive are those of the source. The rule behind the calls is not given here.

What was measured:
A549 [1] = experiment: Cytotoxicity against human A549 cells by SRB microtiter plate assay; type: functional, cell-based
How it was run: (§1)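 Cells were cultured at 37 °C, 5% CO₂, in RPMI-1640 with 25 mM HEPES, 2% bicarbonate, 10% FBS and kanamycin. Compounds were added from DMSO stocks, final DMSO ≤1% (v/v). IC₅₀ was interpolated from dose-response data. Each test was run in triplicate in independent experiments.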

[2] = Cytotoxicity against multidrug resistant human KB-Vin cells by SRB microtiter plate assay; type: functional, cell-based; how it was run: as §1
DU-145 = experiment: Cytotoxicity against human DU145 cells by SRB microtiter plate assay; type: functional, cell-based; how it was run: as §1
ZR-75-1 = experiment: Cytotoxicity against human ZR751cells by SRB microtiter plate assay; type: functional, cell-based; how it was run: as §1
KB = experiment: Cytotoxicity against human KB cells by SRB microtiter plate assay; type: functional, cell-based
How it was run: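 KB cells grown at 37 °C, 5% CO₂, humidified, in RPMI-1640 with 25 mM HEPES, 2% (w/v) sodium bicarbonate, 10% FBS and 100 µg/mL kanamycin. Compounds were added from DMSO stocks, with final DMSO at or below 1% (v/v). IC₅₀ was interpolated from dose-response data. Each test was run in triplicate, and independent tests were repeated.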

A549 [3] = experiment: Antitumor activity against human A549 xenografted SCID mouse model at 10 mg/kg, ip after 5 days; type: functional, organism-based; parameters: dose 10 mg/kg
How it was run: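 Male SCID mice were inoculated s.c. on the dorsal side with 1.5 × 10⁷ A549 cells. Day 1 was when tumors reached ≥5 mm; groups of six. Dosing ip at 10 mL/kg every 4 days for six doses. Tumor size and body weight recorded every 4 days. Tumor weight = length × width² × 0.5. T/C = (Tn−T1)/(Cn−C1) × 100% against vehicle.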

## COc1ccc2c(CN3CCN(CCOCCO)CC3)cc3cc4c(cc3c2c1)OCO4
A549 [1]; Homo sapiens, A549
  IC50: 57100 nM

## COc1ccc2c(CN3CCC(CO)CC3)cc3cc4c(cc3c2c1)OCO4 [listing 1 of 3 here]
[2]
  IC50: 40 nM
DU-145; Homo sapiens, DU-145
  IC50: 50 nM
A549 [1]; a549
  IC50: 70 nM
ZR-75-1; Homo sapiens, ZR-75-1
  IC50: 40 nM
KB; kb
  IC50: 70 nM

## COc1ccc2c(CN3CCN(c4ccc(O)cc4)CC3)cc3cc4c(cc3c2c1)OCO4
[2]; Homo sapiens, KBVIN
  IC50: 340 nM
DU-145; Homo sapiens, DU-145
  IC50: 150 nM
A549 [1]; Homo sapiens, A549
  IC50: 220 nM
ZR-75-1; Homo sapiens, ZR-75-1
  IC50: 180 nM
KB; Homo sapiens, KB
  IC50: 130 nM

## COc1ccc2c(CN3CCC[C@@H]3CO)cc3cc4c(cc3c2c1)OCO4
A549 [1]; Homo sapiens, A549
  IC50: 1100 nM

## OC[C@@H]1CCCCN1Cc1cc2cc3c(cc2c2cc(OCc4ccccc4)ccc12)OCO3
A549 [1]; Homo sapiens, A549
  IC50: 1300 nM

## COc1ccc2c(CN3CCC(CCO)CC3)cc3cc4c(cc3c2c1)OCO4 [listing 1 of 2 here]
[2]
  IC50: 500 nM
DU-145; du-145
  IC50: 150 nM
A549 [1]; Homo sapiens, A549
  IC50: 150 nM
ZR-75-1; zr-75-1
  IC50: 30 nM
KB; kb
  IC50: 420 nM

## O=C(O)[C@@H]1CCCCN1Cc1cc2cc3c(cc2c2cc(OCc4ccccc4)ccc12)OCO3
A549 [1]; Homo sapiens, A549
  IC50: 3200 nM

## COc1ccc2c(CN3CCC[C@H]3C(=O)O)cc3cc4c(cc3c2c1)OCO4
A549 [1]; Homo sapiens, A549
  IC50: 2100 nM

## COc1ccc2c(CNCCCCCO)cc3cc4c(cc3c2c1)OCO4
A549 [1]; Homo sapiens, A549
  IC50: 270 nM

## COc1ccc2c(CN3CCCC[C@H]3CO)cc3cc4c(cc3c2c1)OCO4 [listing 1 of 2 here]
[2]; Homo sapiens, KBVIN
  IC50: 160 nM
DU-145; du-145
  IC50: 210 nM
A549 [1]; Homo sapiens, A549
  IC50: 160 nM
ZR-75-1; Homo sapiens, ZR-75-1
  IC50: 100 nM
KB; Homo sapiens, KB
  IC50: 120 nM

## COc1ccc2c(CNCCCCCCCCCCC(=O)O)cc3cc4c(cc3c2c1)OCO4
A549 [1]; Homo sapiens, A549
  IC50: 3200 nM

## O=C(O)C1CCN(Cc2cc3cc4c(cc3c3cc(OCc5ccccc5)ccc23)OCO4)CC1
A549 [1]; Homo sapiens, A549
  IC50: 2100 nM

## COc1ccc2c(CN3CCN(c4ccccc4Cl)CC3)cc3cc4c(cc3c2c1)OCO4
A549 [1]
  Activity: inactive

## COc1ccc2c(CN3CCCC[C@H]3C(=O)O)cc3cc4c(cc3c2c1)OCO4
A549 [1]; Homo sapiens, A549
  IC50: 500 nM

## COc1ccc2c(CN3CCC(CO)CC3)cc3cc4c(cc3c2c1)OCO4 [listing 2 of 3 here]
A549 [3]
  Activity: Active

## COc1cccc2c1C(=O)c1c(O)c3c(c(O)c1C2=O)C[C@@](O)(C(=O)CO)C[C@@H]3O[C@H]1C[C@H](N)[C@H](O)[C@H](C)O1 [DOXORUBICIN]
[2]; Homo sapiens, KBVIN
  IC50: > 4000 nM
DU-145; Homo sapiens, DU-145
  IC50: 130 nM
A549 [1]; Homo sapiens, A549
  IC50: 180 nM
ZR-75-1; Homo sapiens, ZR-75-1
  IC50: 40 nM
KB; Homo sapiens, KB
  IC50: 180 nM

## COc1cc([C@@H]2c3cc4c(cc3[C@@H](O[C@@H]3O[C@@H]5CO[C@@H](C)O[C@H]5[C@H](O)[C@H]3O)[C@H]3COC(=O)[C@H]23)OCO4)cc(OC)c1O [ETOPOSIDE]
[2]; Homo sapiens, KBVIN
  IC50: > 10000 nM
DU-145; Homo sapiens, DU-145
  IC50: 2400 nM
A549 [1]; Homo sapiens, A549
  IC50: 1400 nM
ZR-75-1; Homo sapiens, ZR-75-1
  IC50: 3100 nM
KB; Homo sapiens, KB
  IC50: 4800 nM

## COc1ccc2c(CNCCCCCCO)cc3cc4c(cc3c2c1)OCO4 [listing 1 of 2 here]
[2]
  IC50: 160 nM
DU-145; du-145
  IC50: 70 nM
ZR-75-1; Homo sapiens, ZR-75-1
  IC50: 80 nM
KB; Homo sapiens, KB
  IC50: 230 nM

## COc1ccc2c(CN3CCC[C@H]3CO)cc3cc4c(cc3c2c1)OCO4
A549 [1]; Homo sapiens, A549
  IC50: 700 nM

## COc1ccc2c(CNCCCCC(=O)O)cc3cc4c(cc3c2c1)OCO4
A549 [1]; Homo sapiens, A549
  IC50: 1300 nM

## COc1ccc2c(CN3CCC(C(=O)O)CC3)cc3cc4c(cc3c2c1)OCO4
[2]; Homo sapiens, KBVIN
  IC50: 380 nM
DU-145; Homo sapiens, DU-145
  IC50: 310 nM
A549 [1]; Homo sapiens, A549
  IC50: 230 nM
ZR-75-1; Homo sapiens, ZR-75-1
  IC50: 250 nM
KB; Homo sapiens, KB
  IC50: 150 nM

## COc1ccc2c(CN3CCN(c4ccc(Cl)cc4)CC3)cc3cc4c(cc3c2c1)OCO4
A549 [1]; Homo sapiens, A549
  IC50: 65200 nM

## COc1ccc2c(CNCCCCCC(=O)O)cc3cc4c(cc3c2c1)OCO4
[2]; Homo sapiens, KBVIN
  IC50: 830 nM
DU-145; Homo sapiens, DU-145
  IC50: 670 nM
A549 [1]; Homo sapiens, A549
  IC50: 800 nM
ZR-75-1; Homo sapiens, ZR-75-1
  IC50: 540 nM
KB; Homo sapiens, KB
  IC50: 330 nM

## CC[C@]1(O)C[C@H]2CN(CCc3c([nH]c4ccccc34)[C@@](C(=O)OC)(c3cc4c(cc3OC)N(C=O)[C@H]3[C@@](O)(C(=O)OC)[C@H](OC(C)=O)[C@]5(CC)C=CCN6CC[C@]43[C@@H]65)C2)C1 [VINCRISTINE]
[2]; Homo sapiens, KBVIN
  IC50: 5300 nM
DU-145; Homo sapiens, DU-145
  IC50: 85 nM
A549 [1]; Homo sapiens, A549
  IC50: 40 nM
ZR-75-1; Homo sapiens, ZR-75-1
  IC50: 40 nM
KB; Homo sapiens, KB
  IC50: 6 nM

## OCC1CCN(Cc2cc3cc4c(cc3c3cc(OCc5ccccc5)ccc23)OCO4)CC1
A549 [1]; Homo sapiens, A549
  IC50: 700 nM

## COc1ccc2c(CN3CCCC[C@H]3CO)cc3cc4c(cc3c2c1)OCO4 [listing 2 of 2 here]
[2]
  IC50: 90 nM
DU-145; du-145
  IC50: 90 nM
ZR-75-1; zr-75-1
  IC50: 80 nM

## COc1ccc2c(CNCCCCCCCCCCCO)cc3cc4c(cc3c2c1)OCO4
A549 [1]; Homo sapiens, A549
  IC50: 2600 nM

## COc1ccc2c(CN3CCN(CCO)CC3)cc3cc4c(cc3c2c1)OCO4
[2]; Homo sapiens, KBVIN
  IC50: 510 nM
DU-145; Homo sapiens, DU-145
  IC50: 250 nM
A549 [1]; Homo sapiens, A549
  IC50: 630 nM
ZR-75-1; Homo sapiens, ZR-75-1
  IC50: 230 nM
KB; Homo sapiens, KB
  IC50: 500 nM

## CC[C@H]1CN2CCc3cc(OC)c(OC)cc3[C@@H]2C[C@@H]1C[C@H]1NCCc2cc(OC)c(OC)cc21 [EMETINE]
[2]; Homo sapiens, KBVIN
  IC50: > 2000 nM
DU-145; Homo sapiens, DU-145
  IC50: 60 nM
A549 [1]; Homo sapiens, A549
  IC50: 40 nM
ZR-75-1; Homo sapiens, ZR-75-1
  IC50: 100 nM
KB; Homo sapiens, KB
  IC50: 40 nM

## COc1ccc2c(CNCCCCCCO)cc3cc4c(cc3c2c1)OCO4 [listing 2 of 2 here]
[2]
  IC50: 350 nM
DU-145; du-145
  IC50: 440 nM
A549 [1]; Homo sapiens, A549
  IC50: 200 nM
ZR-75-1; zr-75-1
  IC50: 130 nM
KB; kb
  IC50: 250 nM

## COc1ccc2c(CN3CCC(CCO)CC3)cc3cc4c(cc3c2c1)OCO4 [listing 2 of 2 here]
[2]
  IC50: 200 nM
DU-145; Homo sapiens, DU-145
  IC50: 100 nM
A549 [1]; a549
  IC50: 90 nM
ZR-75-1; Homo sapiens, ZR-75-1
  IC50: 20 nM
KB; kb
  IC50: 200 nM

## COc1ccc2c3c(c4cc(OC)c(OC)cc4c2c1)C[C@H]1CCCN1C3 [(-)-ANTOFINE]
[2]; Homo sapiens, KBVIN
  IC50: 9 nM
DU-145; Homo sapiens, DU-145
  IC50: 9 nM
A549 [1]; Homo sapiens, A549
  IC50: 8 nM
ZR-75-1; Homo sapiens, ZR-75-1
  IC50: 8 nM
KB; Homo sapiens, KB
  IC50: 13 nM

## COc1ccc2c(CN3CCC[C@@H]3C(=O)O)cc3cc4c(cc3c2c1)OCO4
A549 [1]; Homo sapiens, A549
  IC50: 5200 nM

## COc1ccc2c(CN3CCC(CO)CC3)cc3cc4c(cc3c2c1)OCO4 [listing 3 of 3 here]
[2]
  IC50: 90 nM
DU-145; du-145
  IC50: 30 nM
A549 [1]; Homo sapiens, A549
  IC50: 80 nM
ZR-75-1; zr-75-1
  IC50: 30 nM
KB; kb
  IC50: 240 nM
